Results from ChEMBL document CHEMBL1147081, “Structure of the deacetylase LpxC bound to the antibiotic CHIR-090: Time-dependent inhibition and specificity in ligand binding” (Proc Natl Acad Sci U S A, 2007).

Tests used:
[1] = target: UDP-3-O-acyl-N-acetylglucosamine deacetylase (Escherichia coli K-12, UniProt P0A725, G210S/Q202W); assay: Inhibition of Escherichia coli LpxC Q202W/G210S mutant
[2] = Inhibition of Rhizobium leguminosarum LpxC
[3] = target: UDP-3-O-acyl-N-acetylglucosamine deacetylase (Rhizobium leguminosarum bv. trifolii (strain WSM1325), UniProt C6ARS9, S214G/W206Q); assay: Inhibition of Rhizobium leguminosarum LpxC W206Q/S214G mutant
Sequence of UDP-3-O-acyl-N-acetylglucosamine deacetylase (Rhizobium leguminosarum bv. trifolii (strain WSM1325), UniProt C6ARS9, S214G/W206Q) (C6ARS9 as listed by the source W206Q/S214G): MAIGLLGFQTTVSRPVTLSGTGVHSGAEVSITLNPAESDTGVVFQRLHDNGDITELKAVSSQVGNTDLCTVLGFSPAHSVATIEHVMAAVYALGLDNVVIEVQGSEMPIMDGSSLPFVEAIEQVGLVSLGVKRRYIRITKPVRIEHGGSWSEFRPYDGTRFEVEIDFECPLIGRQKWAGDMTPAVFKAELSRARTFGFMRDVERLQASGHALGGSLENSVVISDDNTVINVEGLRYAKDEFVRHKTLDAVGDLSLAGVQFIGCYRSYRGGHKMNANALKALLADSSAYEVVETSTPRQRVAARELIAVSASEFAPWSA
Outline: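 Assays used 5 μM UDP-3-O-(R-3-hydroxymyristoyl)-N-acetylglucosamine substrate and varied inhibitor at constant 10% DMSO. An IC50 curve was fit to fractional activity (vi/vo), and Ki was derived with the Cheng–Prusoff relationship.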

[4] = target: T1, UDP-3-O-acyl-N-acetylglucosamine deacetylase (Escherichia coli K-12, UniProt P0A725); assay: Inhibition of Escherichia coli LpxC
T1 sequence (P0A725 whole entry): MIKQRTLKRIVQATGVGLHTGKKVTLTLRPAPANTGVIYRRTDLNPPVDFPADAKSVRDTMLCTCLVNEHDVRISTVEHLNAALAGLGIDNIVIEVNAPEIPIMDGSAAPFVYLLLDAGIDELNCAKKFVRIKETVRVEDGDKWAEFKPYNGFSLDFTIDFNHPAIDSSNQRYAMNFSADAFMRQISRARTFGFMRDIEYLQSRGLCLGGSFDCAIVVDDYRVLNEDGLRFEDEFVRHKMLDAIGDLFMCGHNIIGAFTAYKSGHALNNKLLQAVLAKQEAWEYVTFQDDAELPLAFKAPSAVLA

Sequence of UDP-3-O-acyl-N-acetylglucosamine deacetylase (Escherichia coli K-12, UniProt P0A725, G210S/Q202W) (P0A725 whole entry Q202W/G210S): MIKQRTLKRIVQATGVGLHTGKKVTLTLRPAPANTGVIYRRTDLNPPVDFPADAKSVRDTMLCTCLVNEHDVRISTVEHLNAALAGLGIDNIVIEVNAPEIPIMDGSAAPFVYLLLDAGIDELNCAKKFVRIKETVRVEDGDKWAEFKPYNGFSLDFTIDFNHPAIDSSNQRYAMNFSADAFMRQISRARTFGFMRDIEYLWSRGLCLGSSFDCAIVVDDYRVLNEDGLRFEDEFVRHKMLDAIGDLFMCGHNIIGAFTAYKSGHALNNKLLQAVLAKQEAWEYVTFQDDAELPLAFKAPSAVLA

Structure (SMILES)	Ki [1] [µM]	Ki [2] [µM]	Ki [3] [µM]	Ki [4] [µM]
CCCc1cc(C2=N[C@@H](C(=O)NO)CO2)cc(OC)c1OC	0.34	380	110	0.053
O=C(NO)[C@@H](Cc1ccc2ccccc2c1)NS(=O)(=O)c1ccc2ccccc2c1	0.086	5.8	0.7	0.069
